Assay results published in ChEMBL document CHEMBL1255355, “Characterization of a naturally occurring class D beta-lactamase from Achromobacter xylosoxidans” (Antimicrob Agents Chemother, 2008).
≈ marks a conversion by molar mass, not a printed value. Calls of active or inactive are those of the source. The calls are words filed in the database; no cut-off is given here.

How the values were obtained:
[1] = tested on: Achromobacter xylosoxidans; assay: Antibacterial activity against Achromobacter xylosoxidans CIP69598 by agar dilution method; format: functional
Procedure, shortened: (§1)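 MICs of β-lactams measured by agar dilution, with interpretation per CLSI guidelines. Combination tests used clavulanic acid or tazobactam at a fixed 4 μg/ml. Reference strain CIP69598 and clinical isolates MER, TB1, LOL and DUC, identified by API 32-GN. Cultures routinely grown in TS broth at 37°C.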

[2] = tested on: Achromobacter xylosoxidans; assay: Antibacterial activity against Achromobacter xylosoxidans MER by agar dilution method; format: functional; procedure, shortened: as §1
[3] = tested on: Achromobacter xylosoxidans; assay: Antibacterial activity against Achromobacter xylosoxidans LOL by agar dilution method; format: functional; procedure, shortened: as §1
[4] = tested on: Achromobacter xylosoxidans; assay: Antibacterial activity against Achromobacter xylosoxidans DUC by agar dilution method; format: functional; procedure, shortened: as §1
[5] = tested on: Achromobacter xylosoxidans; assay: Antibacterial activity against Achromobacter xylosoxidans TB1 by agar dilution method; format: functional; procedure, shortened: as §1
Escherichia coli [6] = assay: microbe, parasite or virus in culture; format: functional; details: TOP10
Escherichia coli [7] = assay: Antibacterial activity against Escherichia coli TOP10 by agar dilution method; format: functional
Procedure, shortened: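 MIC determined by agar dilution; results interpreted per CLSI guidelines. E. coli TOP10 serves as the cloning host. Bacteria were routinely grown in Trypticase soy broth at 37°C.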

[8] = tested on: Achromobacter xylosoxidans; assay: Activity of Achromobacter xylosoxidans CIP69598 beta-lactamase OXA-114a expressed in Escherichia coli TOP10 assessed as compound hydrolysis
Procedure, shortened: (§2)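 OXA-114a purified from E. coli TOP10(p6S3) grown overnight in TS broth with kanamycin 30 μg/ml and ampicillin 50 μg/ml, by sonication, spermine, Q-Sepharose (pH 8.8) and S-Sepharose (pH 6.5) steps. Initial hydrolysis rates read by UV spectrophotometry at 30°C in 100 mM Tris-H2SO4-300 mM K2SO4 pH 7.0 with 10 mM NaHCO3. kcat and Km are means of three independent experiments.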

[9] = tested on: Achromobacter xylosoxidans; assay: Ratio of Kcat to Km for Achromobacter xylosoxidans CIP69598 beta-lactamase OXA-114a expressed in Escherichia coli TOP10; set-up: unit not given here; procedure, shortened: as §2
[10] = tested on: Achromobacter xylosoxidans; assay: Antibacterial activity against Achromobacter xylosoxidans CIP69598 in presence of 4 ug/ml clavulanic acid by agar dilution method; format: functional; procedure, shortened: as §1
[11] = tested on: Achromobacter xylosoxidans; assay: Antibacterial activity against Achromobacter xylosoxidans MER in presence of 4 ug/ml clavulanic acid by agar dilution method; format: functional; procedure, shortened: as §1
[12] = tested on: Achromobacter xylosoxidans; assay: Antibacterial activity against Achromobacter xylosoxidans LOL in presence of 4 ug/ml clavulanic acid by agar dilution method; format: functional; procedure, shortened: as §1
[13] = tested on: Achromobacter xylosoxidans; assay: Antibacterial activity against Achromobacter xylosoxidans DUC in presence of 4 ug/ml clavulanic acid by agar dilution method; format: functional; procedure, shortened: as §1
[14] = tested on: Achromobacter xylosoxidans; assay: Antibacterial activity against Achromobacter xylosoxidans TB1 in presence of 4 ug/ml clavulanic acid by agar dilution method; format: functional; procedure, shortened: as §1
Escherichia coli [15] = assay: Antibacterial activity against Escherichia coli TOP10 harboring recombinant p6S3 expressing beta lactamase OXA-114a in presence of 4 ug/ml clavulanic acid by agar dilution method; format: functional
Procedure, shortened: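 Agar dilution MIC with clavulanic acid held at a fixed 4 μg/ml; interpreted per CLSI guidelines. Host E. coli TOP10 was electroporated with p6S3, a kanamycin-resistant pBK-CMV vector carrying a Sau3AI partial-digest fragment of A. xylosoxidans CIP69598 genomic DNA. Routine growth was in Trypticase soy broth at 37°C.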

Escherichia coli [16] = assay: Antibacterial activity against Escherichia coli TOP10 in presence of 4 ug/ml clavulanic acid by agar dilution method; format: functional
Procedure, shortened: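 Agar dilution MICs of β-lactams, with clavulanic acid held at a fixed 4 μg/ml alongside each β-lactam. Results were interpreted against CLSI guidelines. Strains were routinely grown in Trypticase soy broth at 37°C. The E. coli TOP10 host was tested, including TOP10 carrying a pBK-CMV clone of the chromosomal A. xylosoxidans CIP69598 class D β-lactamase gene.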

[17] = tested on: Achromobacter xylosoxidans; assay: Induction of Achromobacter xylosoxidans CIP69598 beta-lactamase OXA-114a expressed in Escherichia coli TOP10 assessed as imipenem hydrolysis
Procedure, shortened: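 Hydrolysis measured with 100 μM benzylpenicillin or imipenem as substrate. One unit hydrolyzes 1 μmol substrate/min. Protein measured against a bovine albumin standard.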

[18] = Inhibition of Achromobacter xylosoxidans CIP69598 beta-lactamase OXA-114a expressed in Escherichia coli TOP10 assessed as reduction of benzyl-penicillin hydrolysis
Procedure, shortened: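 Ki obtained by competition with benzylpenicillin as reporter substrate. Purified enzyme, 30°C, 100 mM Tris-H2SO4-300 mM K2SO4 pH 7.0 with 10 mM NaHCO3. Initial rates read by UV spectrophotometry. Means of three independent experiments.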

[19] = tested on: Achromobacter xylosoxidans; assay: Antibacterial activity against Achromobacter xylosoxidans CIP69598 in presence of 4 ug/ml Tazobactam by agar dilution method; format: functional; procedure, shortened: as §1
[20] = tested on: Achromobacter xylosoxidans; assay: Antibacterial activity against Achromobacter xylosoxidans MER in presence of 4 ug/ml Tazobactam by agar dilution method; format: functional; procedure, shortened: as §1
[21] = tested on: Achromobacter xylosoxidans; assay: Antibacterial activity against Achromobacter xylosoxidans LOL in presence of 4 ug/ml Tazobactam by agar dilution method; format: functional; procedure, shortened: as §1
[22] = tested on: Achromobacter xylosoxidans; assay: Antibacterial activity against Achromobacter xylosoxidans DUC in presence of 4 ug/ml Tazobactam by agar dilution method; format: functional; procedure, shortened: as §1
[23] = tested on: Achromobacter xylosoxidans; assay: Antibacterial activity against Achromobacter xylosoxidans TB1 in presence of 4 ug/ml Tazobactam by agar dilution method; format: functional; procedure, shortened: as §1
Escherichia coli [24] = assay: Antibacterial activity against Escherichia coli TOP10 harboring recombinant p6S3 expressing beta lactamase OXA-114a in presence of 4 ug/ml Tazobactam by agar dilution method; format: functional
Procedure, shortened: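 MICs by agar dilution, with tazobactam held at a fixed 4 μg/ml and results read against CLSI guidelines. Strain is E. coli TOP10 carrying p6S3, a kanamycin-resistant pBK-CMV vector holding a partial Sau3AI fragment of A. xylosoxidans CIP69598 genomic DNA. It was selected on ticarcillin 50 mg/liter plus kanamycin 30 mg/liter. Cultures were routinely grown in TS broth at 37°C.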

Escherichia coli [25] = assay: Antibacterial activity against Escherichia coli TOP10 in presence of 4 ug/ml Tazobactam by agar dilution method; format: functional
Procedure, shortened: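 Plasmid-free E. coli TOP10 cloning host, tested by agar dilution MIC with tazobactam at a fixed 4 μg/ml and interpreted per CLSI guidelines. Cultures were routinely grown in Trypticase soy broth at 37°C.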

SMILES	MIC [1] [µg/mL]	MIC [2] [µg/mL]	MIC [3] [µg/mL]	MIC [4] [µg/mL]	MIC [5] [µg/mL]	MIC (Escherichia coli [6]) [µg/mL]	MIC (Escherichia coli [7]) [µg/mL]	kcat [8] [s⁻¹]	further results
CC1(C)S[C@@H]2[C@H](NC(=O)[C@H](C(=O)O)c3ccsc3)C(=O)N2[C@H]1C(=O)O [TICARCILLIN]	4 (≈ 10.4 µM)	1 (≈ 2.6 µM)	> 64	1 (≈ 2.6 µM)	1 (≈ 2.6 µM)	4 (≈ 10.4 µM)	2 (≈ 5.2 µM)	0.1	Km [8]: 40 µM; Ratio [9]: 2.5; MIC [10]: 4 µg/mL; MIC [11]: 1 µg/mL; MIC [12]: > 64 µg/mL; MIC [13]: 1 µg/mL; MIC [14]: 1 µg/mL; MIC (Escherichia coli [15]): 4 µg/mL; MIC (Escherichia coli [16]): 2 µg/mL
CO[C@@]1(NC(=O)C(C(=O)O)c2ccc(O)cc2)C(=O)N2C(C(=O)O)=C(CSc3nnnn3C)CO[C@@H]21 (stereo not given in full) [MOXALACTAM]	2 (≈ 3.84 µM)	2 (≈ 3.84 µM)	1 (≈ 1.92 µM)	2 (≈ 3.84 µM)	2 (≈ 3.84 µM)	1 (≈ 1.92 µM)	1 (≈ 1.92 µM)		
Cc1onc(-c2ccccc2)c1C(=O)N[C@@H]1C(=O)N2[C@@H]1SC(C)(C)[C@@H]2C(=O)O								< 0.01	
CC(C)(O/N=C(\C(=O)N[C@@H]1C(=O)N2C(C(=O)[O-])=C(C[n+]3ccccc3)CS[C@H]12)c1csc(N)n1)C(=O)O [CEFTAZIDIME]	4 (≈ 7.32 µM)	16 (≈ 29.3 µM)	4 (≈ 7.32 µM)	8 (≈ 14.6 µM)	4 (≈ 7.32 µM)	0.06 (≈ 0.11 µM)	0.06 (≈ 0.11 µM)	< 0.01	
CO/N=C(\C(=O)N[C@@H]1C(=O)N2C(C(=O)[O-])=C(C[N+]3(C)CCCC3)CS[C@H]12)c1csc(N)n1	64 (≈ 133 µM)	> 64	> 64	> 64	> 64	0.12 (≈ 0.25 µM)			
CC(=O)OCC1=C(C(=O)O)N2C(=O)[C@@H](NC(=O)Cc3cccs3)[C@H]2SC1 [CEPHALOTHIN]	> 64	32 (≈ 80.7 µM)	> 64	32 (≈ 80.7 µM)	32 (≈ 80.7 µM)	8 (≈ 20.2 µM)	2 (≈ 5.04 µM)	0.5	Km [8]: 15 µM; Ratio [9]: 30
CO[C@@]1(NC(=O)Cc2cccs2)C(=O)N2C(C(=O)O)=C(COC(N)=O)CS[C@@H]21 [CEFOXITIN]	> 64	> 64	> 64	> 64	> 64	4 (≈ 9.36 µM)	4 (≈ 9.36 µM)	< 0.01	Activity [17]: inactive
CO/N=C(\C(=O)N[C@@H]1C(=O)N2C(C(=O)O)=C(COC(N)=O)CS[C@H]12)c1ccco1 [CEFUROXIME]	> 64	> 64	> 64	> 64	> 64	4 (≈ 9.43 µM)	2 (≈ 4.71 µM)		
C[C@@H](O)[C@H]1C(=O)N2C(C(=O)O)=C(SCCNC=N)C[C@H]12 [IMIPENEM ANHYDROUS]	4 (≈ 13.4 µM)	1 (≈ 3.34 µM)	4 (≈ 13.4 µM)	1 (≈ 3.34 µM)	1 (≈ 3.34 µM)			> 0.1	Km [8]: > 2000 µM; Activity [17]: inactive
CC1(C)S[C@@H]2[C@H](NC(=O)Cc3ccccc3)C(=O)N2[C@H]1C(=O)O								0.1	Km [8]: 10 µM; Ratio [9]: 10
C[C@H]1[C@H](NC(=O)/C(=N\OC(C)(C)C(=O)O)c2csc(N)n2)C(=O)N1S(=O)(=O)O [AZTREONAM]	> 64	> 64	> 64	> 64	> 64				
CO/N=C(\C(=O)N[C@@H]1C(=O)N2C(C(=O)O)=C(COC(C)=O)CS[C@H]12)c1csc(N)n1 [CEFOTAXIME]	> 64	> 64	> 64	> 64	> 64	0.25 (≈ 0.549 µM)	0.12 (≈ 0.263 µM)	< 0.01	
CCN1CCN(C(=O)N[C@@H](C(=O)N[C@@H]2C(=O)N3[C@@H]2SC(C)(C)[C@@H]3C(=O)O)c2ccccc2)C(=O)C1=O [PIPERACILLIN]	1 (≈ 1.93 µM)	1 (≈ 1.93 µM)	4 (≈ 7.73 µM)	1 (≈ 1.93 µM)	2 (≈ 3.86 µM)	4 (≈ 7.73 µM)	1 (≈ 1.93 µM)	0.5	Ki [18]: 1000 nM; Ratio [9]: 100; MIC [19]: 0.5 µg/mL; MIC [20]: 0.5 µg/mL; MIC [21]: 4 µg/mL; MIC [22]: 0.5 µg/mL; MIC [23]: 1 µg/mL; MIC (Escherichia coli [24]): 4 µg/mL; MIC (Escherichia coli [25]): 1 µg/mL
CC1(C)S[C@@H]2[C@H](NC(=O)[C@H](N)c3ccc(O)cc3)C(=O)N2[C@H]1C(=O)O [AMOXICILLIN]	16 (≈ 43.8 µM)	2 (≈ 5.47 µM)	> 64	1 (≈ 2.74 µM)	8 (≈ 21.9 µM)	16 (≈ 43.8 µM)	2 (≈ 5.47 µM)		MIC [10]: 4 µg/mL; MIC [11]: 1 µg/mL; MIC [12]: 8 µg/mL; MIC [13]: 1 µg/mL; MIC [14]: 8 µg/mL; MIC (Escherichia coli [15]): 16 µg/mL; MIC (Escherichia coli [16]): 2 µg/mL
